Shown are actives, neighbours in structure and some others; about 2.3% of the full set was active somewhere.
PLCg1 inh = PLC-gamma1 (human) inhibition, primary screen; P19174; AID 720700; inhibition, % at 12.2 µM; 370,000 compounds, 0.84% hits; purified PLC-gamma1, fluorogenic substrate, fluorescence; in the data active = inhibition above about 9.5%
ADAM17 inh = inhibits human ADAM17 | 370,000 compounds, 0.83% hits | inhibition, % at 6.95 µM | AID 720648 | recombinant ADAM17, EDANS/DABCYL FRET peptide cleavage;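 active = inhibition above the mean of compounds lying between control limits plus 3 SD, set per campaign, cut at about 8.5% in these data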;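 note: 0% = DMSO-only wells as the low control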
ADAM10 inh = inhibits human ADAM10; recombinant ADAM10, EDANS/DABCYL FRET peptide cleavage, 3 h; O14672; 370,000 compounds, 0.62% hits; inhibition, % at 7 µM;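 active = inhibition above a per-campaign cutoff equal to the mean of compounds falling between control-based bounds plus 3 SD, cut at about 20% in these data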;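 note: 0% = DMSO wells while the 100% control is not disclosed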
PLCb3 inh = blocks human PLC-beta3 enzyme activity. Purified PLC-beta3, fluorogenic substrate, fluorescence. AID 720704. 370,000 compounds, 0.18% hits. inhibition, % at 12.2 µM. Q01970; in the data active = inhibition above about 11%;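 note: 0% = median of compound wells on plate and 100% = full blocker control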
Tb MetRS inh = blocks T. brucei methionyl-tRNA synthetase activity; purified T. brucei MetRS, ATP depletion, Kinase-Glo luminescence; inhibition, % at 11.9 µM; 360,000 compounds, 0.4% hits; AID 624268;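 active = inhibition above a per-plate cutoff of the control wells' mean inhibition plus 3 SD, cut at about 5.5% in these data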;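 note: 0% = DMSO wells median and 100% = median of wells with control inhibitor compound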
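Measured by: Kinase-Glo luciferase luminescence reporting remaining unconsumed ATP. Material: purified T. brucei MetRS enzyme. Doses: 11.9 µM compound single dose, 0.9% DMSO. Medium: HEPES buffer containing pyrophosphatase, BSA, spermine, DTT. Times: 15 min preincubation, 2 h reaction, all 25 °C. Reagent: methionine, ATP and bulk E. coli tRNA.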
ADAM10 confirm = human ADAM10 inhibition, confirmation; shares compounds with ADAM10 inh; ADAM10 QFRET peptide cleavage, EDANS fluorescence; inhibition, % at 6.95 µM; 2,100 compounds, 1% hits; AID 743208;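 active = inhibition above about 20% chosen separately for each screening run, limit read from the data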;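 note: 0% = DMSO wells and 100% = marimastat wells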
ADAM17 counter = ADAM17 inhibition, counter-screen for ADAM10 exosite hits | shares compounds with ADAM10 inh | ADAM17 QFRET peptide cleavage, EDANS fluorescence | inhibition, % at 6.95 µM | 2,100 compounds, 0.5% hits | AID 743214;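 active = mean triplicate inhibition above the solvent-only control wells' mean plus 3 SD, cut at about 12% in these data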;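 note: 0% = DMSO wells and 100% = marimastat wells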
ADAM10 ctr = ADAM10 inhibition, counter-screen for ADAM17 exosite hits | inhibition, % at 6.95 µM | recombinant ADAM10, EDANS/DABCYL FRET peptide cleavage, 3 h | 2,900 compounds, 47% hits | shares compounds with ADAM17 inh;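 active = mean inhibition over the triplicate runs exceeds the activity threshold set in the earlier primary screen, cut at about 20% in these data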;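 note: 0% = DMSO wells and 100% = marimastat wells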
ADAM17 confirm = confirmation of inhibitors of human ADAM17. inhibition, % at 6.95 µM. recombinant ADAM17, EDANS/DABCYL QFRET peptide cleavage. 2,900 compounds, 65% hits. shares compounds with ADAM17 inh;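 active = mean inhibition across replicates above the hit cutoff set in the primary screen, cut at about 8.5% in these data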;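 note: 0% = DMSO wells and 100% = marimastat wells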
An asterisk follows results filed as active; nt = not tested or not shown.

SMILES | PLCg1 inh | ADAM17 inh | ADAM10 inh | PLCb3 inh | Tb MetRS inh | ADAM10 confirm | ADAM17 counter | ADAM10 ctr | ADAM17 confirm
CC(C)=CCCC(C)CN1CCC(N2CCC(C(=O)NC(C)C)CC2)CC1 (configuration not stated) | 0.3 | -4.5 | -0.4 | -5.7 | -1.3 | nt | nt | nt | nt
N=C1C(c2ccccc2)=C(O)CN1c1cccc(S(=O)(=O)N2CCOCC2)c1 | -4.0 | -2.6 | 0.5 | -8.8 | 0.1 | nt | nt | nt | nt
C=CCC[C@H](Cc1ccc(F)cc1)C(=O)OC[C@@H](Cc1c[nH]c2ccccc12)NC(=O)[C@@H](CC=C)CC(=O)NCCO | 1.5 | 16.7* | 27.4* | 5.2 | -0.6 | 5.3 | 1.9 | 35.2* | 16.8*
CCOC(=O)c1c(N)sc(C(O)(C(F)(F)F)C(F)(F)F)c1-c1ccc(Cl)cc1 | -1.9 | 11.0* | 36.7* | -2.6 | -1.0 | 8.0 | 2.5 | 47.2* | 24.2*
CCCCN1CC(COCc2ccccc2)Oc2cccc(OCCN3C(=O)[C@@H]4[C@H](C3=O)C3C=C[C@H]4C3)c2S1(=O)=O (some centres not stated) | 8.5 | 12.9* | 26.4* | 0.6 | -0.2 | 7.3 | 2.4 | 44.3* | 18.3*
Cc1ccc(C)c(Cn2nnc3c(=O)[nH]c(C4CCN(S(=O)(=O)c5ccc(S(=O)(=O)NC6CC6)cc5)CC4)nc32)c1 | 6.8 | 11.3* | 24.6* | -1.6 | -0.4 | 5.0 | 1.7 | 38.5* | 20.6*
CC(C)CNC(=O)OCc1cn(Cc2ccccc2F)nn1 | -0.6 | 0.0 | -2.4 | -2.8 | nt | nt | nt | nt | nt
COc1ccc(NC(=O)c2cccc(Oc3ccc([N+](=O)[O-])cc3Cl)c2)cc1 | 3.0 | 10.4* | 21.7* | 2.2 | 0.3 | 8.0 | 3.0 | 30.4* | 17.8*
COc1ccc(C2CC(c3ccccc3)=NN2C(=O)COC(=O)c2cccnc2Cl)cc1 (configuration not stated) | 3.3 | 8.9* | 19.9* | 0.4 | -0.5 | 5.2 | 1.1 | 13.8 | 9.3*
CCCCCOC(=O)C1=C(C)N(C)C(=O)NC1c1cc(Br)c(O)c(OC)c1 (configuration not stated) | 0.9 | 10.5* | 20.5* | -7.0 | -1.0 | -0.7 | 0.6 | 7.6 | 4.9
CN(c1ccc(C(=O)NCCSCc2ccc(Cl)cc2)cc1)S(=O)(=O)c1ccccc1 | 3.4 | 17.7* | 27.5* | 2.4 | 0.2 | 6.1 | 2.5 | 35.7* | 15.5*
COC(=O)c1ccc(CSc2ccc3nnc(-c4cccc(F)c4)n3n2)o1 | -6.4 | -1.1 | -8.2 | -7.9 | -0.8 | nt | nt | nt | nt
COc1ccc(C(O)c2nc(-c3cccc(C(C)C)c3)cs2)cc1 (configuration not stated) | 1.1 | 11.3* | 21.2* | 0.0 | 0.7 | 5.5 | 2.2 | 18.2 | 8.7*
Cn1c(=O)n(C)c2cc3[nH]cnc3cc21 | -0.8 | -4.0 | 1.0 | -8.4 | -0.8 | nt | nt | nt | nt
Cc1nc2ccc(C(=O)N3CCN(C(=O)OCc4ccccc4)CC3)cc2n1C1CCCC1 | 2.5 | -4.3 | -6.5 | -3.6 | nt | nt | nt | nt | nt
CC(CCc1ccccc1)NC(=O)C1CCN(S(=O)(=O)N2CCCCC2)CC1 (configuration not stated) | 4.7 | 1.7 | 5.4 | 2.2 | -0.1 | nt | nt | nt | nt
CCNS(=O)(=O)c1ccc(CCC(=O)N2CCN(C(=O)OCC)CC2)cc1 | 1.5 | -0.3 | -2.2 | -5.0 | -0.8 | nt | nt | nt | nt
O=C(CSc1ccc(Cl)cc1)N1CCN(c2c(Cl)cccc2[N+](=O)[O-])CC1 | 1.1 | 3.0 | 5.7 | -3.7 | 0.1 | nt | nt | nt | nt
CCOC(=O)C1=CN(Cc2cccc(F)c2)S(=O)(=O)NC1c1ccc(Br)cc1F (configuration not stated) | 3.5 | 9.6* | 20.6* | 1.4 | -2.4 | 3.1 | 1.3 | 24.5* | 14.9*
O=C(NC1CC1)C1=C[C@@H](c2coc3ccccc3c2=O)C[C@@H](OCc2ccc(CO)cc2)O1 | 4.8 | -3.0 | -8.9 | -2.3 | 0.0 | nt | nt | nt | nt
CCNC(=O)C1CCCN(C(=O)c2ccc(OC)c(OC)c2)CC1 (configuration not stated) | 3.2 | -1.4 | -1.8 | -1.7 | -0.2 | nt | nt | nt | nt
Cc1cc(/C=C2\SC(=S)NC2=O)c(C)[nH]1 | 0.7 | 1.2 | -3.2 | -13.7 | -0.5 | nt | nt | nt | nt
O=[N+]([O-])c1cc(S(=O)(=O)Nc2ccccc2)ccc1N1CCN(c2ccccc2)CC1 | 6.1 | 11.1* | 24.0* | 0.9 | -1.8 | 11.4 | 3.3 | 38.3* | 20.8*
COc1ccccc1S(=O)(=O)N(C)C[C@@H]1Oc2cc(C#CCC(C)C)ccc2S(=O)(=O)N([C@H](C)CO)C[C@@H]1C | -1.0 | 11.4* | 26.1* | 0.3 | -0.5 | 8.3 | 3.1 | 46.3* | 26.5*
COc1ccc(C2=NOC(Cn3nc(-c4ccccc4C)cc3C(=O)O)C2)cc1 (configuration not stated) | 5.9 | 4.4 | 9.1 | 5.0 | -0.4 | nt | nt | nt | nt
SMILES | PLCg1 inh | ADAM17 inh | ADAM10 inh | PLCb3 inh | Tb MetRS inh | ADAM10 confirm | ADAM17 counter | ADAM10 ctr | ADAM17 confirm
C[C@H]1COc2cc(N3CCOCC3)ccc2S(=O)(=O)N1 | -1.2 | -7.8 | -13.9 | -3.7 | nt | nt | nt | nt | nt
O=C(CNC(=S)N(Cc1ccccc1)Cc1ccccc1F)NCCc1ccc(Cl)cc1 | -0.8 | 10.4* | 23.9* | -2.8 | -0.3 | 10.2 | 3.8 | 21.3* | 14.3*
O=[N+]([O-])c1cccnc1N1CCC(c2cc(-c3ccc(Cl)cc3)n[nH]2)CC1 | 3.0 | 13.1* | 30.0* | 3.4 | 0.5 | 13.4 | 3.2 | 40.5* | 18.7*
COc1ccc(CN(C(=O)c2nsc(Cl)c2Cl)C(C(=O)NC2CCCCC2)c2ccc(OC)cc2)cc1 (configuration not stated) | 6.4 | 8.8* | 28.0* | 5.7 | -1.6 | 7.3 | 1.8 | 8.2 | 9.6*
C[C@H](NC(=O)c1nc[nH]c1C(=O)N[C@@H](CCCCNC(=O)OC(C)(C)C)C(=O)OC(C)(C)C)c1ccccc1 | 2.3 | 11.6* | 21.2* | 2.1 | -0.1 | 6.0 | 1.9 | 28.5* | 17.8*
CCOc1ccc(C(Nc2cccnc2)c2cc(Cl)c3cccnc3c2O)cc1 (configuration not stated) | -20.8 | 14.7* | 21.7* | -15.5 | 0.2 | 45.0* | 15.2* | 49.1* | 27.8*
CCCCCCn1c(=O)n2n(c1=O)[C@@H]1CN(S(=O)(=O)c3ccc(C)cc3)C[C@]1(O)[C@@H](OC(=O)NCc1ccccc1)C2 | -0.3 | 9.9* | 22.0* | 3.1 | -0.4 | 4.4 | 1.0 | 33.3* | 15.8*
COCCCNc1nc2c(c(=O)n(Cc3ccc(F)cc3)c(=O)n2C)n1C | 6.0 | 0.1 | 4.6 | -2.7 | -0.5 | nt | nt | nt | nt
